Screening data as filed in PubChem BioAssay.
Hits are enriched below; roughly 1.4% of the tested compounds scored in any of these assays.
HTR5A inv ctr: counter-screen for OPRM1-OPRD1 inverse agonists: human HTR5A inverse agonism; 0.083% of 340,000 active; inhibition, % at 9.3 µM; P47898; HTR5A cell line, luminescence; AID 504634; in the data active = inhibition mostly above about 23%, no sharp cut-off; inactive = mostly below about 18%;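 also: 0% = cells with DMSO and 100% = no-cell wells with DMSO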
MOR-DOR inv ag: inverse agonists of human mu-delta opioid receptor heterodimerization; P35372+P41143; cell-based MOR-DOR heterodimer luminescence, inverse agonism; inhibition, % at 9.3 µM; 0.21% of 340,000 active; in the data active = inhibition above about 22%, passing the limit was not always enough;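 also: 0% = cells with DMSO and 100% = wells without cells with DMSO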
DAGLB inhibitor: blocks human DAGLB lipase activity; Q8NCG7; AID 504411; 0.059% of 340,000 active; HEK293T DAGLB membrane lysate, EnzChek fluorogenic substrate; inhibition, % at 5.17 µM; in the data active = inhibition above about 34%;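 also: 0% = enzyme with vehicle and 100% = wells lacking enzyme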
Target sequence (Q8NCG7 whole entry, looked up): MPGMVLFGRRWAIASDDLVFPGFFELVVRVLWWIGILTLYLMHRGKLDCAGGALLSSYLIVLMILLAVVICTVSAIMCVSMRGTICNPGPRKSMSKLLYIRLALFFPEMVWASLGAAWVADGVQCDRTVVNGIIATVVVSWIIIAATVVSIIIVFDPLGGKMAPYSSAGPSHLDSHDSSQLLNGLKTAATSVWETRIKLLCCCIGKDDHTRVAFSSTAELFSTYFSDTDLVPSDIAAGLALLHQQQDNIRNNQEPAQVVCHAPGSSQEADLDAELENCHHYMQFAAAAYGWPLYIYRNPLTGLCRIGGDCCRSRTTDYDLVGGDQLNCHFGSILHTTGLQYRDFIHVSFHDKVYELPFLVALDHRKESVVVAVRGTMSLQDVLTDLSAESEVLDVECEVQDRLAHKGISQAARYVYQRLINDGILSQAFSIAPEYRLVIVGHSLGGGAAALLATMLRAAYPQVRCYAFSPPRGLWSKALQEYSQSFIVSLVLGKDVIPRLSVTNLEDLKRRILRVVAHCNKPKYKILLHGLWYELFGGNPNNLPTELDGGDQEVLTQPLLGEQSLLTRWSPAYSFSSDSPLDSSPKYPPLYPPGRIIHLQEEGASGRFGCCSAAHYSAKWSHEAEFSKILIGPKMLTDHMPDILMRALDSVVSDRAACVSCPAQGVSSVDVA
Arrestin-AP2 inh: human beta-arrestin and AP2 interaction inhibition. FITC-arrestin peptide / GST-AP2 beads, flow cytometry; AP2 beta2 appendage carries R879A mutation. inhibition, % at 10 µM. 0.31% of 340,000 active;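 active = inhibition above a set limit, near 3 SD of compounds lacking own fluorescence, cut at about 54% in these data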;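 also: plate controls were DMSO wells for no effect and 5 µM unlabelled arrestin peptide for full effect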
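System: GST-tagged AP2 beta2-adaptin appendage (R879A) on 4 µm glutathione beads / Reagent: FITC-arrestin peptide, 50 nM / Detection: HyperCyt-sampled flow cytometry, FL1 channel, ex 488/em 535 nm / Timing: 12 min plus 1 h, RT / Buffer or medium: PBS plus Tween 20 (0.05%) and BSA (0.1%)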
MOR-DOR ag-1: agonists of human mu-delta opioid receptor heterodimerization. activation, % at 9.3 µM. P35372+P41143. 0.3% of 340,000 active. cells, OPRM1-OPRD1 heterodimerization, luminescence. AID 504326;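 also: 0% = vehicle-treated cells and 100% = reference agonist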
HTR5A ag: counter-screen for OPRM1-OPRD1 agonists: human HTR5A agonism | activation, % at 9.3 µM | AID 504692 | P47898 | 0.61% of 340,000 active | HTR5A agonist assay, luminescence, cell-based; in the data active = activation mostly above about 9.5%, no sharp cut-off; inactive = mostly below about 7.6%;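 also: 0% = cells with vehicle only and 100% = reference agonist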
MOR-DOR ag-2: promotes OPRM1-OPRD1 heterodimerization in HTR5A counter-screen. activation, % at 9.3 µM. 13% of 800 active. shares compounds with HTR5A ag. U2OS counter-screen cells, complementation luminescence, 3 h
HTR5A ag confirm: HTR5A (human) agonism, confirmation. 17% of 800 active. HTR5A agonist cell assay, luminescence. activation, % at 9.3 µM. shares compounds with HTR5A ag; in the data active = activation above about 17%;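 also: 0% = cells with vehicle only and 100% = full reference agonist response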
An asterisk follows results filed as active; nt = no result shown. Rule as the data show it, unless noted: active = activation above about 18%; inactive = the rest.

SMILES	HTR5A inv ctr	MOR-DOR inv ag	DAGLB inhibitor	Arrestin-AP2 inh	MOR-DOR ag-1	HTR5A ag	MOR-DOR ag-2	HTR5A ag confirm
CCC(C)NS(=O)(=O)c1ccc(S(=O)(=O)N(CC(=O)Nc2ccccc2)Cc2ccco2)cc1 (stereo unspecified)	-9.0	-4.0	-5.4	4.5	0.8	14.9*	-1.1	1.9
Cc1cc[n+](Cc2ccccc2)c(N)c1	-13.2	5.6	2.5	-2.0	-1.0	14.4*	54.9*	-3.2
COc1cc(/C=C2/CC/C(=C/c3ccc(O)c(OC)c3)C2=O)ccc1O	13.6	-53.3	-1.0	14.2	10.2	23.5*	0.2	5.2
CCn1c(N2CCN(C(=O)NC3CCCCC3)CC2)nc2ccccc21	-47.5	2.9	-0.9	2.5	-0.5	23.9*	15.8	1.9
CCCNC(=O)c1ccccc1NC(=O)COc1cccc2c1OC(C)(C)C2	-67.1	9.1	-1.7	44.9	-1.8	27.5*	10.2	0.1
CC(=O)Nc1cccc(C(=O)Nc2cc(C(F)(F)F)ccc2-n2cncn2)c1	nt	nt	-1.5	nt	nt	nt	nt	nt
COc1ccc(Cl)cc1C(=O)Nc1ccccc1N1CCN(C(=O)C(C)C)CC1	9.2	0.5	-0.1	-17.4	-0.1	2.6	nt	nt
C[C@@H]1CCCCO[C@@H](CN(C)Cc2ccncc2)[C@@H](C)CN([C@H](C)CO)C(=O)c2cc(NC(=O)c3ccccc3)ccc2O1	nt	nt	-0.5	nt	nt	nt	nt	nt
NC(=O)C1CCCN(CC(O)COCc2ccc(Cl)cc2)C1 (stereo unspecified)	-6.0	8.2	-3.4	-1.4	-1.6	1.6	nt	nt
COc1ccc(-c2nn(-c3ccccc3)cc2/C=C/C(=O)N(C)CC(=O)Nc2cccc(F)c2)cc1OC	10.8	-0.7	-4.1	-0.1	0.2	15.2*	2.4	1.1
COc1cccc(NC(=O)COC(=O)COc2cccc3c2OC(C)(C)C3)c1	-9.6	-9.7	-4.1	1.1	1.8	0.9	nt	nt
Cc1cc(C(=O)COC(=O)c2ccc(O)cc2O)c(C)n1-c1ccc(OC(F)F)cc1	-11.6	-50.2	-2.2	49.9	7.9	26.8*	1.4	24.8*
CNc1ccccc(-c2ccc3ccccc3n2)c1=O	-111.0	-14.0	2.9	21.3	2.6	15.2*	0.3	38.8*
Cc1cccc(N2CCN(S(=O)(=O)c3ccc4c(c3)NC(=O)C(C)S4)CC2)c1C (stereo unspecified)	2.3	-9.6	1.4	7.6	1.9	-0.6	nt	nt
CN(CC(=O)Nc1ccc(Cl)cc1)C(=O)CCc1nc2sc3c(c2c(=O)[nH]1)CCCC3	-46.1	-65.5	9.1	26.3	10.1	20.9*	5.5	14.9
COCCCNC(=O)c1cc(S(=O)(=O)N2CCC3(CC2)OCCO3)ccc1F	nt	nt	1.0	nt	nt	nt	nt	nt
CCS(=O)(=O)N1Cc2ccccc2CC1C(=O)Nc1ccc(OC)c(OC)c1 (stereo unspecified)	1.1	5.7	1.8	-2.5	-0.9	15.2*	0.6	5.4
COc1ccc(C(=O)N/C(=C\c2cccc3ccccc23)C(=O)NCCc2c[nH]c3ccccc23)cc1OC	-47.2	10.5	-2.1	-10.5	-2.5	18.8*	-0.5	-0.9
CC(Sc1nc(-c2ccccc2)c(-c2ccccc2)[nH]1)C(=O)NCC1CCCO1 (stereo unspecified)	nt	nt	-2.2	nt	nt	nt	nt	nt
COc1ccc(NC(=S)N2CCCC(c3nc4ccc(C)cc4[nH]3)C2)c(OC)c1 (stereo unspecified)	1.8	13.4	0.4	0.5	-2.9	-0.7	nt	nt
CC(C)=CCCC(C)=CCN1C(=O)CN(C)C1=O	nt	nt	-6.8	nt	nt	nt	nt	nt
COc1ccc(NC(=O)C[C@H]2C(=O)N(Cc3ccccc3)C[C@@H]2C)cc1	nt	nt	3.1	nt	nt	nt	nt	nt
COc1ccccc1NC(=O)CCN1CCN(Cc2ccccc2)CC1	-54.3	-5.9	-1.2	-3.3	0.9	20.7*	1.9	4.0
C/C(Nc1ccc(Cl)c(Cl)c1)=C1/CCOC1=O	nt	nt	-2.4	nt	nt	nt	nt	nt
COc1ccc(NC(=O)COc2cccc3c2OC(C)(C)C3)cc1OC	-66.7	0.8	-4.4	27.0	-0.2	26.2*	0.5	29.5*
SMILES	HTR5A inv ctr	MOR-DOR inv ag	DAGLB inhibitor	Arrestin-AP2 inh	MOR-DOR ag-1	HTR5A ag	MOR-DOR ag-2	HTR5A ag confirm
Cn1c(-c2c(N)n(C3CCCC3)c3nc4ccccc4nc23)nc2ccccc21	8.8	-39.8	-4.3	-8.3	6.8	-3.4	nt	nt
CC(OC(=O)C1=COCCO1)C(=O)NC1CCCCC1 (stereo unspecified)	nt	nt	2.7	nt	nt	nt	nt	nt
Cc1ccc(C(=O)N/C(=C\c2cccs2)C(=O)NCCc2c[nH]c3ccccc23)cc1C	-44.2	16.4	-0.4	32.2	-3.4	18.5*	2.3	38.5*
CC1Cc2ccccc2N1C(=O)COC(=O)c1ccc(Cl)c(S(=O)(=O)N2CCOCC2)c1 (stereo unspecified)	-89.4	-3.2	-5.5	20.4	0.9	24.1*	3.2	-1.0
CC(=O)Nc1ccc2nc(NC(=O)c3cccnc3)sc2c1	-33.7	-0.9	-0.5	24.4	0.2	14.8*	2.0	51.1*
O=C(NCCCc1ccccc1)c1cccc(Br)c1	16.8	16.2	-7.1	-2.4	-3.2	-2.3	nt	nt
O=C(N/N=C/c1ccco1)c1cccc(NC(=O)c2cccc(Cl)c2)c1	-63.0	15.8	-2.1	5.0	-3.0	23.5*	25.5*	13.1
CCCc1c(C(=O)N/N=C(\CC)c2ccccc2)nnn1-c1nonc1N	nt	nt	-2.5	nt	nt	nt	nt	nt
COCCN(C(=O)CSc1ccc2c(c1)OCCO2)c1c(N)n(CC(C)C)c(=O)[nH]c1=O	-9.9	19.8	-0.2	21.2	-4.1	2.5	nt	nt
O=C(CNS(=O)(=O)c1ccccc1)N1CCN(c2ccccc2)CC1	-15.3	-13.4	-4.2	6.7	2.4	16.0*	1.1	0.3
CCCCCCn1c(=O)n2n(c1=O)[C@@H]1CN(S(=O)(=O)c3ccc(C)cc3)C[C@]1(O)[C@@H](OC(=O)Nc1c(C)noc1C)C2	nt	nt	-1.2	nt	nt	nt	nt	nt
CN(C)S(=O)(=O)c1ccc(NC(=O)COc2cccc3c2OC(C)(C)C3)cc1	-103.8	5.9	-0.1	15.8	-1.2	23.8*	4.1	45.6*
COc1ccc(-n2c(C)cc(C(=O)COC(=O)c3ccc(O)cc3O)c2C)cc1	-11.9	-45.1	-4.5	7.8	11.3	14.9*	6.5	9.9
Cc1ccc(S(=O)(=O)NN=C2C3CC4CC(C3)CC2C4)cc1	0.1	20.3	-2.7	18.6	-4.2	15.0*	-0.1	2.2
Cc1ccc(-c2nnc3c(C(F)(F)F)nc4ccccc4n23)cc1	-4.6	20.1	0.5	-4.5	-4.0	1.8	nt	nt
Cc1ccccc1NS(=O)(=O)c1ccc(C(=O)NCc2ccccc2CN2CCCC2)cc1	nt	nt	0.9	nt	nt	nt	nt	nt
